Data: ChEMBL document CHEMBL5303300, “EUbOPEN Chemogenomics Library - Multiplex” (2023)
“And” between values parts separate entries of the source, which are not always exact repeats. Equal entries are not always repeated.

Test system: Fibroblast
Assay: Multiplex assay against human fibroblast
Assay type: toxicity, cell-based
Details: number of replicates 2
In short: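 With compound added, live cells were imaged on a CQ1 microscope at 37°C and 5% CO2; staining with Hoechst33342, BioTracker Green Microtubule Cytoskeleton Dye, MitoTracker Red and Annexin V Alexa Fluor 680 had been done at seeding. The CellPathfinder machine-learning gating scheme split cells into Hoechst high-intensity objects or normal cells, normal cells into healthy, pyknosed or fragmented nuclei, and pyknosed cells into mitotic or apoptotic. The tubulin, mitochondrial-mass and membrane-permeability phenotypes are per cents of healthy-nucleus cells.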

[1] = 12 h, 1 µM, compound concentration 1 uM
[2] = 12 h, 10 µM, compound concentration 10 uM
[3] = 24 h, 1 µM, compound concentration 1 uM
[4] = 24 h, 10 µM, compound concentration 10 uM
[5] = 48 h, 1 µM, compound concentration 1 uM
[6] = 48 h, 10 µM, compound concentration 10 uM

## Cn1cc(-c2ccc(-c3cncc(Cl)c3N3CCC4(CCNC4=O)CC3)cc2)cn1
[1]
  Population Apoptotic (%): 34% and 44%
  Population Fragmented Nuclei (%): 3% and 11%
  Population Healthy Nuclei (%): 66% and 70%
  Population Hoechst High Intensity Objects (%): 0%
  Population Membrane Permeable-Phenotype (%): 9% and 5%
  Population Mitochondria Different-Phenotype (%): 0% and 2%
  Population Mitotic Cells (%): 66% and 55%
  Population Normal (%): 100%
  Population Pyknosed Nuclei (%): 30% and 18%
  Population Tubulin-Different-Phenotype (%): 22% and 16%
  Total Cell Count: 162 and 230
[2]
  Population Apoptotic (%): 25% and 39%
  Population Fragmented Nuclei (%): 14% and 11%
  Population Healthy Nuclei (%): 67% and 71%
  Population Hoechst High Intensity Objects (%): 0%
  Population Membrane Permeable-Phenotype (%): 18% and 13%
  Population Mitochondria Different-Phenotype (%): 3% and 4%
  Population Mitotic Cells (%): 74% and 60%
  Population Normal (%): 100%
  Population Pyknosed Nuclei (%): 17% and 16%
  Population Tubulin-Different-Phenotype (%): 84% and 65%
  Total Cell Count: 196 and 203
[3]
  Population Apoptotic (%): 45% and 50%
  Population Fragmented Nuclei (%): 7% and 13%
  Population Healthy Nuclei (%): 38% and 57%
  Population Hoechst High Intensity Objects (%): 0%
  Population Membrane Permeable-Phenotype (%): 21% and 8%
  Population Mitochondria Different-Phenotype (%): 3% and 2%
  Population Mitotic Cells (%): 54% and 49%
  Population Normal (%): 99%
  Population Pyknosed Nuclei (%): 53% and 28%
  Population Tubulin-Different-Phenotype (%): 41% and 21%
  Total Cell Count: 157 and 229
[4]
  Population Apoptotic (%): 44% and 56%
  Population Fragmented Nuclei (%): 24% and 22%
  Population Healthy Nuclei (%): 62% and 64%
  Population Hoechst High Intensity Objects (%): 0%
  Population Membrane Permeable-Phenotype (%): 15% and 7%
  Population Mitochondria Different-Phenotype (%): 8% and 7%
  Population Mitotic Cells (%): 55% and 43%
  Population Normal (%): 99% and 100%
  Population Pyknosed Nuclei (%): 13% and 12%
  Population Tubulin-Different-Phenotype (%): 82% and 73%
  Total Cell Count: 204 and 232
[5]
  Population Apoptotic (%): 69% and 58%
  Population Fragmented Nuclei (%): 8% and 20%
  Population Healthy Nuclei (%): 50% and 57%
  Population Hoechst High Intensity Objects (%): 0% and 1%
  Population Mitochondria Different-Phenotype (%): 1% and 2%
  Population Mitotic Cells (%): 30% and 41%
  Population Normal (%): 99% and 98%
  Population Pyknosed Nuclei (%): 40% and 22%
  Population Tubulin-Different-Phenotype (%): 47% and 22%
  Total Cell Count: 154 and 211
[6]
  Population Apoptotic (%): 66% and 69%
  Population Fragmented Nuclei (%): 19% and 22%
  Population Healthy Nuclei (%): 67% and 66%
  Population Hoechst High Intensity Objects (%): 0%
  Population Membrane Permeable-Phenotype (%): 9% and 2%
  Population Mitochondria Different-Phenotype (%): 11%
  Population Mitotic Cells (%): 33% and 30%
  Population Normal (%): 99%
  Population Pyknosed Nuclei (%): 12% and 10%
  Population Tubulin-Different-Phenotype (%): 66% and 68%
  Total Cell Count: 210 and 211

## CCOC(=O)Nc1cc(-c2ccc(C)c(NS(C)(=O)=O)c2)nn2c(C)nnc12
[2]
  Population Apoptotic (%): 56% and 50% and 58% and 35%
  Population Fragmented Nuclei (%): 24% [middle of 4 runs]
  Population Healthy Nuclei (%): 74% and 67% and 65% and 60%
  Population Hoechst High Intensity Objects (%): 0%
  Population Mitochondria Different-Phenotype (%): 4% and 3% and 1%
  Population Mitotic Cells (%): 43% and 50% and 41% and 64%
  Population Normal (%): 99% and 100%
  Population Pyknosed Nuclei (%): 13% and 8%
  Population Tubulin-Different-Phenotype (%): 52% and 63% and 54% and 62%
  Total Cell Count: 238 and 256 and 323 and 254
[4]
  Population Apoptotic (%): 52% and 69% and 65% and 42%
  Population Fragmented Nuclei (%): 33% and 20% and 21% and 34%
  Population Healthy Nuclei (%): 58% and 68% and 66% and 56%
  Population Hoechst High Intensity Objects (%): 0%
  Population Membrane Permeable-Phenotype (%): 11% and 5% and 12%
  Population Mitochondria Different-Phenotype (%): 7% and 4% and 2%
  Population Mitotic Cells (%): 47% and 30% and 34% and 57%
  Population Normal (%): 100%
  Population Pyknosed Nuclei (%): 7% and 11% and 8%
  Population Tubulin-Different-Phenotype (%): 57% and 33% and 29% and 43%
  Total Cell Count: 314 and 289 and 319 and 299
[6]
  Population Apoptotic (%): 80% and 97% and 72%
  Population Fragmented Nuclei (%): 16% and 27% and 31%
  Population Healthy Nuclei (%): 71% and 60% and 67% and 52%
  Population Hoechst High Intensity Objects (%): 0%
  Population Membrane Permeable-Phenotype (%): 10% [middle of 4 runs]
  Population Mitochondria Different-Phenotype (%): 1% and 9% and 3% and 8%
  Population Normal (%): 100%
  Population Pyknosed Nuclei (%): 12% and 16%
  Population Tubulin-Different-Phenotype (%): 24% and 48% and 26% and 34%
  Total Cell Count: 248 and 265 and 292 and 250

## O=C1NC(=NCc2cccs2)SC1=Cc1ccc2ncccc2c1
[1]
  Population Apoptotic (%): 31% and 38%
  Population Fragmented Nuclei (%): 17% and 11%
  Population Healthy Nuclei (%): 65% and 76%
  Population Hoechst High Intensity Objects (%): 0%
  Population Membrane Permeable-Phenotype (%): 4% and 3%
  Population Mitochondria Different-Phenotype (%): 0%
  Population Mitotic Cells (%): 68% and 61%
  Population Normal (%): 100%
  Population Pyknosed Nuclei (%): 16% and 12%
  Population Tubulin-Different-Phenotype (%): 5% and 6%
  Total Cell Count: 193 and 211
[2]
  Population Apoptotic (%): 50% and 51%
  Population Fragmented Nuclei (%): 13% and 9%
  Population Healthy Nuclei (%): 74% and 78%
  Population Hoechst High Intensity Objects (%): 0%
  Population Membrane Permeable-Phenotype (%): 2% and 4%
  Population Mitochondria Different-Phenotype (%): 0% and 1%
  Population Mitotic Cells (%): 50% and 48%
  Population Normal (%): 100%
  Population Pyknosed Nuclei (%): 12%
  Population Tubulin-Different-Phenotype (%): 34% and 20%
  Total Cell Count: 190 and 238
[3]
  Population Apoptotic (%): 42% and 26%
  Population Fragmented Nuclei (%): 15% and 10%
  Population Healthy Nuclei (%): 66% and 72%
  Population Hoechst High Intensity Objects (%): 0%
  Population Membrane Permeable-Phenotype (%): 2% and 6%
  Population Mitochondria Different-Phenotype (%): 0%
  Population Mitotic Cells (%): 57% and 73%
  Population Normal (%): 100%
  Population Pyknosed Nuclei (%): 18% and 17%
  Population Tubulin-Different-Phenotype (%): 4% and 6%
  Total Cell Count: 183 and 219
[4]
  Population Apoptotic (%): 69% and 61%
  Population Fragmented Nuclei (%): 10% and 12%
  Population Healthy Nuclei (%): 82% and 75%
  Population Hoechst High Intensity Objects (%): 0%
  Population Membrane Permeable-Phenotype (%): 4% and 2%
  Population Mitochondria Different-Phenotype (%): 1% and 3%
  Population Mitotic Cells (%): 30% and 38%
  Population Normal (%): 100% and 99%
  Population Pyknosed Nuclei (%): 6% and 12%
  Population Tubulin-Different-Phenotype (%): 26% and 23%
  Total Cell Count: 191 and 241
[5]
  Population Apoptotic (%): 65% and 75%
  Population Fragmented Nuclei (%): 17% and 14%
  Population Healthy Nuclei (%): 65% and 68%
  Population Hoechst High Intensity Objects (%): 0%
  Population Membrane Permeable-Phenotype (%): 2% and 3%
  Population Mitochondria Different-Phenotype (%): 0%
  Population Mitotic Cells (%): 34% and 25%
  Population Normal (%): 99% and 100%
  Population Pyknosed Nuclei (%): 17%
  Population Tubulin-Different-Phenotype (%): 10% and 6%
  Total Cell Count: 185 and 211
[6]
  Population Apoptotic (%): 73% and 62%
  Population Fragmented Nuclei (%): 15% and 11%
  Population Healthy Nuclei (%): 77% and 76%
  Population Hoechst High Intensity Objects (%): 0%
  Population Membrane Permeable-Phenotype (%): 0%
  Population Mitochondria Different-Phenotype (%): 0% and 2%
  Population Mitotic Cells (%): 26% and 37%
  Population Normal (%): 100%
  Population Pyknosed Nuclei (%): 7% and 11%
  Population Tubulin-Different-Phenotype (%): 30% and 28%
  Total Cell Count: 201 and 239
